The record followed here is ChEMBL document CHEMBL1144893, “Discovery of a potent and selective protein kinase CK2 inhibitor by high-throughput docking” (J Med Chem, 2003).

Structures are written as SMILES.

For experiment [1], the target named is T1, Casein kinase II (Homo sapiens) (UniProt P67870+P68400+P19784). As to the kind of experiment: Inhibition of Casein kinase 2 at 10 uM. The class given is protein-complex assay.
The target of experiment [2] is Vascular endothelial growth factor receptor 3 (Homo sapiens) (UniProt P35916). The following applies: 10 uM.
Experiment [3] deals with Receptor-type tyrosine-protein kinase FLT3 (Homo sapiens) (UniProt P36888). As to the kind of experiment: Inhibition of Protein kinase Flt-3 at 10 uM.
The target in experiment [4] is Hepatocyte growth factor receptor (Homo sapiens) (UniProt P08581). The experiment is described as follows: Inhibition of Protein kinase Met at 10 uM. In outline:
(§1)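 Filter-binding assay with recombinant GST-fused kinase domains expressed in baculovirus and purified over glutathione sepharose. [33P]-ATP was the phosphate donor and polyGluTyr (4:1) the acceptor. ATP was near Km: KDR, Flt-1, FGFR-1, Tek 8.0 μM; PDGFR-β, c-Kit, c-Met 1.0 μM; c-abl 5 μM; Her-1, Her-2 2.0 μM; c-Src 20 μM; IGF-1R 30 μM.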

Experiment [5] concerns the target Platelet-derived growth factor receptor beta (Homo sapiens) (UniProt P09619). The experiment is described as follows: Inhibition of Platelet derived growth factor receptor beta at 10 uM. Put shortly: as §1
Experiment [6] addresses Fibroblast growth factor receptor 1 (Homo sapiens) (UniProt P11362). As to the kind of experiment: Inhibition of Protein kinase fibroblast growth factor receptor 1 at 10 uM. Put shortly:
as §1

Experiment [7] addresses cAMP-dependent protein kinase (PKA) (Homo sapiens) (UniProt P22694+P17612+P22612). The experiment is described as follows: Inhibition of Protein kinase A at 10 uM. The experiment is classed as protein assay. Put shortly: (§2)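 Run under conditions optimized for each kinase, with ATP near the enzyme's Km: CDK1 7.5 μM, PKA 50 μM.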
Experiment [8] addresses Receptor tyrosine-protein kinase erbB-2 (Homo sapiens) (UniProt P04626). As to the kind of experiment: Inhibition of protein kinase HER-2 at 10 uM. In outline: as §1
Experiment [9] deals with Insulin receptor (Homo sapiens) (UniProt P06213). The experiment is described as follows: Inhibition of Insulin receptor at 10 uM.
Experiment [10] deals with Vascular endothelial growth factor receptor 1 (Homo sapiens) (UniProt P17948). The experiment is described as follows: Inhibition of Protein kinase Flt-1 at 10 uM. Put shortly: as §1
Chain of Vascular endothelial growth factor receptor 1 (Homo sapiens) (P17948 whole entry): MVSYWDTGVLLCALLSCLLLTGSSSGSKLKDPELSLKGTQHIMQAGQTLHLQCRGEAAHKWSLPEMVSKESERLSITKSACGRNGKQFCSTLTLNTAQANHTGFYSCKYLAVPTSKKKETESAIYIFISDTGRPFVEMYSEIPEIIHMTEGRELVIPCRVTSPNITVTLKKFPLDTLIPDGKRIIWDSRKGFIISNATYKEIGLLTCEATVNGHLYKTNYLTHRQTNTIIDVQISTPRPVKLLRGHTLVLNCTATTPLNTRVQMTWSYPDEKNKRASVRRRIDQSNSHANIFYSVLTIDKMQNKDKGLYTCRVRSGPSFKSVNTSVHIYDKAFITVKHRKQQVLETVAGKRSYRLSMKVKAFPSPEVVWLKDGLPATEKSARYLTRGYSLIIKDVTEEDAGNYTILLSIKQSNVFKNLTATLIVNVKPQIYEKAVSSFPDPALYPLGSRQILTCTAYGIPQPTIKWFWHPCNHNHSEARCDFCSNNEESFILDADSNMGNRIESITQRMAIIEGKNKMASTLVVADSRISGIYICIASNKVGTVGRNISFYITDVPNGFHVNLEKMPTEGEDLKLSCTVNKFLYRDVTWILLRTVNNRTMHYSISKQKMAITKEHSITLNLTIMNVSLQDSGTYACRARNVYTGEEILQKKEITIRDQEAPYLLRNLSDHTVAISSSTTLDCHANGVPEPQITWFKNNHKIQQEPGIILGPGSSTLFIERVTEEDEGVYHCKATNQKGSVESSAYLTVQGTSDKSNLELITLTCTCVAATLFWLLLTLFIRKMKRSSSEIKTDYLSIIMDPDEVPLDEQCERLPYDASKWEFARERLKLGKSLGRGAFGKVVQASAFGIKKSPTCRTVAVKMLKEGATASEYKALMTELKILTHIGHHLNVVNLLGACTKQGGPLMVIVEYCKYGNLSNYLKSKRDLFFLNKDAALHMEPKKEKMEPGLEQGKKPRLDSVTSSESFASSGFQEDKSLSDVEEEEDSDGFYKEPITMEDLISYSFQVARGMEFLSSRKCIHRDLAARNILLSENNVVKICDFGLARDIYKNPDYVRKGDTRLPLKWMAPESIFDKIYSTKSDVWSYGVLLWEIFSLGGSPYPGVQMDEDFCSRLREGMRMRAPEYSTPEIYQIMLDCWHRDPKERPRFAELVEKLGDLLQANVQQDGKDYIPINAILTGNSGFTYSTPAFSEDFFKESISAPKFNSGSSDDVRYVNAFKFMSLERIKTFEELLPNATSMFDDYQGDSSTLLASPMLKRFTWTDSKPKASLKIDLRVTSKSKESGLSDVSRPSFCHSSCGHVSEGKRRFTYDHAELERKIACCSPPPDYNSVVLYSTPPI
The target in experiment [11] is Proto-oncogene tyrosine-protein kinase Src (Homo sapiens) (UniProt P12931). The experiment is described as follows: Inhibition of Protein kinase Src at 10 uM. Put shortly: as §1
Chain of Proto-oncogene tyrosine-protein kinase Src (Homo sapiens) (P12931 2-536 limits assumed): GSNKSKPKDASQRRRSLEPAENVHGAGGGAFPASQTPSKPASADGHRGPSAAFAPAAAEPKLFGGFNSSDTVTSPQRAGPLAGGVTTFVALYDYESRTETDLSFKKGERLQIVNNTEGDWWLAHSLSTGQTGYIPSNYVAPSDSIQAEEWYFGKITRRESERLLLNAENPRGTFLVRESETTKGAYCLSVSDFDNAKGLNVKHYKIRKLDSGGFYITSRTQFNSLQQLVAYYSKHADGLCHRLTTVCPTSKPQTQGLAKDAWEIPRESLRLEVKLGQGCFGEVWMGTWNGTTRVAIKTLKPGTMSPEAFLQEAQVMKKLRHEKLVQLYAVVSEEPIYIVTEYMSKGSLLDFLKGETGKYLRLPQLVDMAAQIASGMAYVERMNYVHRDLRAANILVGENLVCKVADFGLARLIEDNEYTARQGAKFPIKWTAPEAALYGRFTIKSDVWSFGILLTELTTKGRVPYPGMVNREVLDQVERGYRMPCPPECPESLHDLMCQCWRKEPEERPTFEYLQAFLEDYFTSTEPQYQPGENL
For experiment [12], the target named is Cyclin-dependent kinase 1 (Homo sapiens) (UniProt P06493). As to the kind of experiment: Inhibition of Cyclin dependent kinase 1 at 10 uM. Put shortly:
as §2

For experiment [13], the target named is Tyrosine-protein kinase ABL1 (Homo sapiens) (UniProt P00519). As to the kind of experiment: Inhibition of c-Abl tyrosine kinase at 10 uM. Put shortly:
as §1

Experiment [14] concerns the target Epidermal growth factor receptor (Homo sapiens) (UniProt P00533). The experiment is described as follows: Inhibition of protein kinase HER-1 at 10 uM. In outline:
as §1

Experiment [15] addresses 3-phosphoinositide-dependent protein kinase 1 (Homo sapiens) (UniProt O15530). The experiment is described as follows: Inhibition of Phosphatidylinositol-trisphosphate-dependent kinase 1 at 10 uM.
In experiment [16] the target is Insulin-like growth factor 1 receptor (Homo sapiens) (UniProt P08069). The experiment is described as follows: Inhibition of Type 1 insulin like growth factor receptor at 10 uM. Put shortly: as §1
Experiment [17] has as its target Vascular endothelial growth factor receptor 2 (Homo sapiens) (UniProt P35968). The experiment is described as follows: Inhibition of Kinase insert domain receptor (VEGFR2) at 10 uM. In outline: as §1
For experiment [18], the target named is Angiopoietin-1 receptor (Homo sapiens) (UniProt Q02763). As to the kind of experiment: Inhibition of Protein kinase TEK at 10 uM. In outline: as §1
Experiment [19] concerns the target Serine/threonine-protein kinase AKT (Homo sapiens) (UniProt P31751+Q9Y243+P31749). The experiment is described as follows: Inhibition of Protein kinase B at 10 uM. The class given is protein assay.
Experiment [20] deals with T1, Casein kinase II (Homo sapiens).
Experiment [21] has as its target Mast/stem cell growth factor receptor Kit (Homo sapiens) (UniProt P10721). As to the kind of experiment: Inhibition of Protein kinase Kit at 10 uM. In outline: as §1
In experiment [22] the target is RAF proto-oncogene serine/threonine-protein kinase (Homo sapiens) (UniProt P04049). The following applies: 10 uM.
Chain of RAF proto-oncogene serine/threonine-protein kinase (Homo sapiens) (P04049 whole entry): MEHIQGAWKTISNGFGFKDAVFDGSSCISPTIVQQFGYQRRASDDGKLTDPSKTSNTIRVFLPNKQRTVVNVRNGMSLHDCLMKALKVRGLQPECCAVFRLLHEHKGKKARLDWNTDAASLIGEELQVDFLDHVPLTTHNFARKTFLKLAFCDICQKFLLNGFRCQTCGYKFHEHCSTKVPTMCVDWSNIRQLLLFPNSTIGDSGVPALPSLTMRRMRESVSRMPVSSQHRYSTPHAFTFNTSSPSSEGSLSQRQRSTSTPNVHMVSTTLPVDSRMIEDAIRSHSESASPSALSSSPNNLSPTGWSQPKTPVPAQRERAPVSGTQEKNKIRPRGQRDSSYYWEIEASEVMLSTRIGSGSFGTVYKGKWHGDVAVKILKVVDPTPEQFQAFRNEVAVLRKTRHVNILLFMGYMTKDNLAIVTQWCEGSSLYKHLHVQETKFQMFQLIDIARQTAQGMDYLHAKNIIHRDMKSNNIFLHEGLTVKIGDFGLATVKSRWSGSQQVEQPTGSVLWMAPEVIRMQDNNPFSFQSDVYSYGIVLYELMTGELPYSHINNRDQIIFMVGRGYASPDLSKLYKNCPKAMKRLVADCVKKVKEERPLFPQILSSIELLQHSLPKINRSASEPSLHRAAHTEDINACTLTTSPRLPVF

Chain of Vascular endothelial growth factor receptor 2 (Homo sapiens) (P35968 whole entry, the tested form may be a part): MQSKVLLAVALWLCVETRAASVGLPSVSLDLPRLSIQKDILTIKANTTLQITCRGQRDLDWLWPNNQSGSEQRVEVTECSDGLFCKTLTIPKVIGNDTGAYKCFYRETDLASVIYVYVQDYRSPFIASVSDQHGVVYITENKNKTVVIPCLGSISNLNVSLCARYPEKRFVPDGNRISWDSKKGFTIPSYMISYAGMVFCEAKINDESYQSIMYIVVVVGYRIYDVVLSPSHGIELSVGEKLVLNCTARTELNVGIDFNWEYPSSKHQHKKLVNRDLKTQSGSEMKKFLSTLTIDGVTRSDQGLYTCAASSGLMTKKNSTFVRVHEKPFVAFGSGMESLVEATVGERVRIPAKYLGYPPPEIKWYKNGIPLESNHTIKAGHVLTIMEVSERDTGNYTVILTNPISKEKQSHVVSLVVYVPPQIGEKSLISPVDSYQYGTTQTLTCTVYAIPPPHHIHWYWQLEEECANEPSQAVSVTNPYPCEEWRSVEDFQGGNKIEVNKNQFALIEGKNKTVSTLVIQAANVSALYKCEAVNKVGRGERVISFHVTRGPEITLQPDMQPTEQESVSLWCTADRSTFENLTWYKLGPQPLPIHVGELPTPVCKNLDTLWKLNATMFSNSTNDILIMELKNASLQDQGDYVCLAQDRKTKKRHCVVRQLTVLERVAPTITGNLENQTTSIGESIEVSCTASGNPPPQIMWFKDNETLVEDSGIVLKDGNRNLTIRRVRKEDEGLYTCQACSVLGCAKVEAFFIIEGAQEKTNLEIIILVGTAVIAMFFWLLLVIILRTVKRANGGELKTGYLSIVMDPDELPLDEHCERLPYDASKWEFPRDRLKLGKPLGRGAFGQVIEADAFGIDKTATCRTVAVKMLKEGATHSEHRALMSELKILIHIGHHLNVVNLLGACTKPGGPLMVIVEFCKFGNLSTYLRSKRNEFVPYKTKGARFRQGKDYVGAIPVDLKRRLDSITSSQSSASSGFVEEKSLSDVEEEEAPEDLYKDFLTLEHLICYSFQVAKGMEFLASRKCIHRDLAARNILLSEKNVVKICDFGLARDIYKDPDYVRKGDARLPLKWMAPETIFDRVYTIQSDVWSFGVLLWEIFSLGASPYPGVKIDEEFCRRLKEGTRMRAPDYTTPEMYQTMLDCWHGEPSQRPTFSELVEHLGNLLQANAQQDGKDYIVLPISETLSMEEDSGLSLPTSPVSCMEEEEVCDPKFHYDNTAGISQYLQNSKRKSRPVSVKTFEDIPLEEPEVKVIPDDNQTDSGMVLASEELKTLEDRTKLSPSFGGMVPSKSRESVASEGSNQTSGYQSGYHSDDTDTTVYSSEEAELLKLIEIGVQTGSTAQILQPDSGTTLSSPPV
Chain of Platelet-derived growth factor receptor beta (Homo sapiens) (P09619 whole entry): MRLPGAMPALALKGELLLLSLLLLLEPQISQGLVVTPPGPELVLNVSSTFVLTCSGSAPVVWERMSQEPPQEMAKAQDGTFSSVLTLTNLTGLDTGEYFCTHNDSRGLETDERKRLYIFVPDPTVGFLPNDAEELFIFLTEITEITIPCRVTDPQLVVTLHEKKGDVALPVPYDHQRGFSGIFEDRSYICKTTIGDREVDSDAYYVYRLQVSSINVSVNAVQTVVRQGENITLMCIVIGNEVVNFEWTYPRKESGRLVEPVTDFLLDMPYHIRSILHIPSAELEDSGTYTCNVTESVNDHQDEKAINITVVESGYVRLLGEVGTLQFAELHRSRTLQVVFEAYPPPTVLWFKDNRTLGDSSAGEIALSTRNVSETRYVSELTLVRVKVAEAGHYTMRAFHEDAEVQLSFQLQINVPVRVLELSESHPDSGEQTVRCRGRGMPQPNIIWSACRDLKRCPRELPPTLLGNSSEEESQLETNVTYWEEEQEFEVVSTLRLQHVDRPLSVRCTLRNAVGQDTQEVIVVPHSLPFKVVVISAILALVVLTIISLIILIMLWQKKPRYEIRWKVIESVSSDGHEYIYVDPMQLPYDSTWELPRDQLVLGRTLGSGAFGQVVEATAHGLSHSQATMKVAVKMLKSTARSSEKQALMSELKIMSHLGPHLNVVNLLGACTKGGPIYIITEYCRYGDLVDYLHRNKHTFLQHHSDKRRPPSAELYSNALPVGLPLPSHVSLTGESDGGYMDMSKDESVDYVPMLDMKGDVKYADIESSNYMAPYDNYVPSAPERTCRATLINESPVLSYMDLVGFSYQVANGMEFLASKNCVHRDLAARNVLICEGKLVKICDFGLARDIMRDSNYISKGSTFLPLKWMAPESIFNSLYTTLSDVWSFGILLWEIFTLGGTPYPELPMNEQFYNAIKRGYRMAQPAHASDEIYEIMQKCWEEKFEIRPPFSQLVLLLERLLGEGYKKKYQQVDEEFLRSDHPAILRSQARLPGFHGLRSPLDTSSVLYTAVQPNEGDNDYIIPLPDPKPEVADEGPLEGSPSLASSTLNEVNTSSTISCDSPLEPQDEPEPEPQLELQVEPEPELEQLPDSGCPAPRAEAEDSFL

A word on the inhibition: it is the relative decrease from the control value, in per cent. Turning to `OCCc1c2ccccc2n2c1nc(O)c1ccccc12`, in [1], the inhibition turned out to be 48%.

`Cc1c2ccccc2n2c1nc(O)c1ccccc12` registered an inhibition in [1] of 12%.

For orientation: IC50 means the midpoint of a concentration-inhibition curve. Regarding `O=C(O)Cc1c2ccccc2n2c1[nH]c(=O)c1ccccc12`, the inhibition in experiment [2] worked out at 30%; in experiment [3], 41%; in experiment [4] it was 40%; in experiment [5], 11%; in experiment [6], 32%; in experiment [7], 51%. Also, the inhibition came to 29% in experiment [8]; 23% in experiment [9]; 21% in [10]; 0% in experiment [11]; 97% in experiment [1]; 51% in experiment [12]. Moreover, the inhibition in experiment [13] came to 25%; in experiment [14] it was 12%; in experiment [15] it was 9%; in experiment [16], 44%; in experiment [17], 54%; in experiment [18] it was 36%. The inhibition in [19] is 30%; in experiment [21], 31%; in experiment [22] it was 30%. The molecule also yielded an IC50 in experiment [20] of 0.08 µM.
